# Test results as given in paper PMC11489560 (Molecular Therapy, 2024).
# B1: brain-derived neurotrophic factor (protein, UniProt P23560 19-247, looked up)
# Neurotrophic factor BDNF …: APMKEANIRGQGGLAYPGVRTHGTLESVNGPKAGSRGLTSLADTFEHVIEELLDEDQKVRPNEENNKDADLYTSRVMLSSQVPLEPPLLFLLEEYKNYLDAANMSMRVRRHSDPARRGELSVCDSISEWVTAADKKTAVDMSGGTVTVLEKVPVSKGQLKQYFYETKCNPMGYTKEGCRGIDKRHWNSQCRTTQSYVRALTMDSKKRIGWRFIRIDTSCVCTLTIKRGR
# Tests used:
# hippocampal slices = experiment: Effect of BDNF on LTP in hippocampal slices; parameters: species or system rat; conditions: control conditions (vehicle-exposed slices); BDNF 30 ng/mL
# How it was run: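 Acute hippocampal slices from male Wistar rats (7-10 weeks) recovered at least 60 min in gassed aCSF at 22°C-24°C, then exposed 3 h at room temperature to vehicle (PBS, pH 7.4). BDNF was tested in separate slices from the same rats. LTP magnitude was the normalized change in mean fEPSP slope 50-60 min post-induction versus the 10 min before induction.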
# hippocampal synaptosomes = experiment: [3H]Glutamate release from hippocampal synaptosomes, effect of BDNF; parameters: species or system rat; conditions: control conditions; BDNF 30 ng/mL
# How it was run: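 Hippocampal slices from male Wistar rats (7-10 weeks) were exposed 3 h to vehicle (PBS), then synaptosomes were isolated via 45% Percoll in KHR. Synaptosomes (1-2 mg/mL protein) equilibrated 5 min at 37°C in oxygenated aCSF and were loaded with [3H]glutamate, then given two K+ depolarizations. Release was expressed as % of total radioactivity per time point, and internal control curves from the same batch were subtracted. The BDNF effect was the integrated S2 peak area above basal tritium release.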
molecule,measurement,setting,value
B1,LTP magnitude,hippocampal slices,potentiated
same,K+-evoked glutamate release,hippocampal synaptosomes,potentiated
